Source: PubChem
A selection: hits, their analogues and other compounds. The true share with any hit is near 8.7%.
PostGolgi yeast: phenotypic screen on post-Golgi transport, primary screen; 98,000 tested, 0.9% active; AID 739, 2007; post-Golgi transport phenotypic cell assay; inhibition, % at 10 µM;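 note: yeast cells grown in 1536-well plates; yeast grown about 18 h at 30C before absorbance read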
PostGolgi ctrl: growth inhibition of yeast control strain, primary screen, counter-screen for post-Golgi transport modulator project; inhibition, % at 10 µM; 98,000 tested, 5% active; efflux-deficient yeast background strain, growth absorbance A615, 16 h
E coli WT exp: growth inhibitors of wild-type E. coli, primary screen, strain BW25113, expanded library, OD600 | 98,000 tested, 0.15% active | OD600 absorbance | growth inhibition, % at 100 µM;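 active = growth inhibition above about 50% at one test dose, limit read from the data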;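 note: growth measured after 20 h incubation at 37 °C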
Pyk2 oligo antag: antagonists of Pyk2 self-association, primary screen, Q293 cells, FERM NanoBiT luminescence, HTS. active compounds read low. Protein-tyrosine kinase 2-beta (Homo sapiens), Q14289. z-score (the deposit names both 25 µM and 10 µM). 99,000 tested, 0.83% active;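 active = Z-score of -3 or lower, scaled per plate to the spread of control and sample wells; inactive = z-score above -3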;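 note: negative z-score means lost luminescence so less FERM oligomerization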
tolC growth inh: growth inhibitors of E. coli tolC mutant, primary screen, strain BW25113 ΔtolC::kan, 384-well; growth inhibition, % at 10 µM (by protocol); AID 573, 2007; 65,000 tested, 2.2% active; OD615;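 active = growth inhibition at or above a cutoff equal to the mean over every tested compound plus 3 SD, cut at about 60% in these data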;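 note: growth measured after 20 h incubation at 37 °C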
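Test system – E. coli BW25113 ΔtolC::kan, tolC deletion mutant strain · Detection – OD at 615 nm · Buffer or medium – LB with kanamycin 50 µg/mL · Times – 20 h compound exposure of bacteria at 37 °C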
Cav3 T inh: Cav3.2 calcium influx blockers – cell-based, Fluo-4 calcium fluorescence, FDSS, MLSMR library, primary screen; Cav3.2-expressing cells; active compounds read low; B-score at 10 µM; 100,000 tested, 4% active; AID 449739, 2010;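 active = single-dose well whose peak fluorescence ratio is a statistical outlier from its plate by either plate-standardised score or position-corrected B-score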
Target sequence (O95180 whole entry, looked up): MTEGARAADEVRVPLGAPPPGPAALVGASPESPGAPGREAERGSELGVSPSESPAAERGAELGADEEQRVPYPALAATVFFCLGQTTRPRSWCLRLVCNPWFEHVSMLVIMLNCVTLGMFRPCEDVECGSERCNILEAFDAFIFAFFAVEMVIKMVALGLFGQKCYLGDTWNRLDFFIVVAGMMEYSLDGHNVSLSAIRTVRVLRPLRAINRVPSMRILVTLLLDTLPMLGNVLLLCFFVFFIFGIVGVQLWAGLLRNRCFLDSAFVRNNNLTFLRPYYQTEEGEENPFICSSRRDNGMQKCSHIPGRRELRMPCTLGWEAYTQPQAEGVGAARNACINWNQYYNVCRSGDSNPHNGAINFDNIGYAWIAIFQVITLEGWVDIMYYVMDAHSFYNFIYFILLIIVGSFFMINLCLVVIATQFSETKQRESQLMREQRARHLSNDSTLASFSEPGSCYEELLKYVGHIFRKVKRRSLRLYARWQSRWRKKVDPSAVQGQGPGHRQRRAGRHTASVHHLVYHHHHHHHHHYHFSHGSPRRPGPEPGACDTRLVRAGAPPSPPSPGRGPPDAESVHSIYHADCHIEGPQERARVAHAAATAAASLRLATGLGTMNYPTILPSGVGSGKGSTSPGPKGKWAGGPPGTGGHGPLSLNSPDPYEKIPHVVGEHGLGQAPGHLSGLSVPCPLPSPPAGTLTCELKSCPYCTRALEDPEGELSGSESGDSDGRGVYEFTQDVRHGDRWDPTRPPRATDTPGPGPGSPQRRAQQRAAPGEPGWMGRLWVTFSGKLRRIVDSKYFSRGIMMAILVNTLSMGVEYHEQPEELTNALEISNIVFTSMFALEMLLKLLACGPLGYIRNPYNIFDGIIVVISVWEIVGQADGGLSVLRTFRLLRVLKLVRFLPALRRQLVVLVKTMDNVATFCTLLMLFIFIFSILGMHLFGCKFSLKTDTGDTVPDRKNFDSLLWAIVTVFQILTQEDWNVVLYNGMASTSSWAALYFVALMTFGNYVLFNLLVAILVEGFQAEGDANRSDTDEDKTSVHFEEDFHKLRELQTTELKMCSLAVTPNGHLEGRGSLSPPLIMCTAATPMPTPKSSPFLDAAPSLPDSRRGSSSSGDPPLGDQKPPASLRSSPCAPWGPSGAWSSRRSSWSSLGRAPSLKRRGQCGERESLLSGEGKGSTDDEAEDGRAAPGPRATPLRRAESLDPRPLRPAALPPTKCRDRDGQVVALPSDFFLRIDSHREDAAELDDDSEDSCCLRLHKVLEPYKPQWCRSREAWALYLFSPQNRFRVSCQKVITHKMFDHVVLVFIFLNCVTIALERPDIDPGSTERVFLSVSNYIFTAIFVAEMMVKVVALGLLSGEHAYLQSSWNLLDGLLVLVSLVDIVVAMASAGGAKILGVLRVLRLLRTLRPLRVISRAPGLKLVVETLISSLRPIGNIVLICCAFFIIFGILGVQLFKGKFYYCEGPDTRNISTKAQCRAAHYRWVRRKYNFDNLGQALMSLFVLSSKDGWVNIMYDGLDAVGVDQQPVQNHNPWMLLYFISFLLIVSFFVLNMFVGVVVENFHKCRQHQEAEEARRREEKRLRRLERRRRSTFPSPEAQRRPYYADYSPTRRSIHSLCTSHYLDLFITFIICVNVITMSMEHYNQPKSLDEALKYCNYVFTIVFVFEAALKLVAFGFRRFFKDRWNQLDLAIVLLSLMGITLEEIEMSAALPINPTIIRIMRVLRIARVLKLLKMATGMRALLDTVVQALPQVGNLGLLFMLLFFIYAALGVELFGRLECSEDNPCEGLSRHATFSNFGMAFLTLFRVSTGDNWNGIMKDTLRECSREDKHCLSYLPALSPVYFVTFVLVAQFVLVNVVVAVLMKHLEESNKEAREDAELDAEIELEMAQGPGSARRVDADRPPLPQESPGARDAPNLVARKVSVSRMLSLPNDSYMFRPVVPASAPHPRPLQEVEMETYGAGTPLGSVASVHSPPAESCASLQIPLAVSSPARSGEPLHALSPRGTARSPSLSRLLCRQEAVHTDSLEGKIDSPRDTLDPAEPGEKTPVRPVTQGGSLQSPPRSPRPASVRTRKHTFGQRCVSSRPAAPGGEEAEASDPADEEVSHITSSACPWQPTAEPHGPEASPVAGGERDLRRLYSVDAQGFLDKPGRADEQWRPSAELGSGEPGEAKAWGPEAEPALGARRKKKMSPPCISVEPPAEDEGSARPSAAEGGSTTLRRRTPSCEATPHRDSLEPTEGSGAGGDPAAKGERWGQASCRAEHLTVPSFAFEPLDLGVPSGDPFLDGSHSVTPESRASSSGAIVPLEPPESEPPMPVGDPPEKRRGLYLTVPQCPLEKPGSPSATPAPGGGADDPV
Hits are given with their value; . = inactive; / = no result shown. Cut-off read from the data, not from the text of the source, unless noted: active = inhibition above about 30%; inactive = the rest.

SMILES	PostGolgi yeast	PostGolgi ctrl	E coli WT exp	Pyk2 oligo antag	tolC growth inh	Cav3 T inh
Cc1ccc2[nH]c(=O)c(CN(CC3CCCO3)S(=O)(=O)c3c(C)ccc4nsnc34)cc2c1 (configuration not stated)	.	32.2	.	.	.	.
O=C(NCC1(c2ccccc2)CCCC1)c1cccc(Br)c1	.	.	.	.	/	-7.47
Cc1cccc(NC(=O)C2CCCN2S(=O)(=O)c2cccc3cccnc23)c1 (configuration not stated)	.	.	.	/	.	.
COc1ccc(Cn2nnnc2C(C(C)C)N2CCc3ccccc32)cc1 (configuration not stated)	.	.	.	.	73	.
Cn1c(CSCc2ccc(F)cc2)nnc1SCC(=O)N1CCN(c2ccccc2)CC1	.	.	.	.	/	.
CCc1ccc(/C=N/NC(=O)c2cc(C3CC3)nc3ccc(Br)cc23)s1	.	.	.	.	/	-5.2
Cc1ccccc1-c1nnc(SCc2ccccc2F)o1	.	.	.	.	64.1	.
CCOC(=O)c1cnn(-c2ccccc2)c1-n1cccc1C(=O)C(=O)Nc1ccc(F)cc1	.	.	.	.	/	-4.3
CCc1cccc(CC)c1NC(=O)CN1CCN(c2ccccc2)CC1	.	.	.	.	.	.
Cc1[nH]n2c(=O)c3c(nc2c1-c1ccccc1)CCC3	.	.	.	.	.	.
CCCCCCCCNc1ncnc2ccccc12	44	.	.	.	/	.
O=C(c1ccc2c(c1)OCO2)N1CCCc2ccccc21	.	.	.	.	.	.
COc1ccc(/C=C(/C(=O)Nc2ccccc2C(=O)NC(C)C)c2ccccc2)cc1	.	.	.	.	/	/
S=C(Nc1cccc(Cl)c1)NC1CCCCC1	.	.	.	.	/	-4.1
Cc1ccc(CNc2nc(N)c([N+](=O)[O-])c(Nc3cccc(F)c3)n2)cc1	.	46	.	.	/	.
O=C(N[C@@H](Cc1ccccc1)C(=O)NC1CCCCCC1)c1ccco1	.	.	.	.	/	.
O=C(CSc1ccc2nnc(-c3ccccn3)n2n1)NCC1CCCO1 (configuration not stated)	.	.	.	/	.	.
Cc1onc(-c2ccccc2)c1C(=O)Nc1nc(-c2ccccc2)cs1	.	34	.	.	/	.
C=CCc1cccc(CNc2c(C)n(C)n(-c3ccccc3)c2=O)c1O	.	.	.	.	.	-4
Cc1ccccc1C(=O)NN(C)c1nc2ccccc2nc1C(F)(F)F	.	.	.	.	/	.
COc1ccccc1OCc1ccc(C(=O)n2nc(C)c(Cl)c2C)o1	.	32.9	.	.	.	.
CC(C)COc1ccc(-c2nnc(-c3ccco3)o2)cc1	.	.	.	.	60.8	.
Cc1nc(NCCCO)c(C#N)c2c1COC(C)(C)C2	.	.	.	.	.	.
C=CCn1c(SCc2ccc(C#N)cc2)nnc1-c1cccc(Cl)c1	.	.	.	.	.	-4.9
CCN(CC)c1nc(N)nc(N(c2ccccc2)c2ccccc2)n1	.	53	.	/	/	.
SMILES	PostGolgi yeast	PostGolgi ctrl	E coli WT exp	Pyk2 oligo antag	tolC growth inh	Cav3 T inh
Cc1nn(-c2ccccc2)c2c1C(c1ccncc1)C(C#N)=C(N)O2 (configuration not stated)	.	32	.	.	.	.
CSc1nc(C)c2c(n1)N(c1ccc(C(C)C)cc1)CC2	.	.	.	.	/	/
Cn1c(C(=O)N2CCCC2)cc2c(=O)n(C)c3ccccc3c21	.	.	.	/	.	.
COc1ccc(S(=O)(=O)N2CCCCCC2)cc1N(C)S(=O)(=O)c1ccc(Cl)cc1	.	.	.	.	/	.
CCCCC(=O)NC(c1cccc([N+](=O)[O-])c1)c1c(OC(C)=O)ccc2ccccc12 (configuration not stated)	/	/	/	-4.3	/	-7.7
CCOC(=O)N1CCN(C(=O)c2ccc3nc(SCc4ccc(F)cc4)n(C)c3c2)CC1	.	.	.	.	.	/
CCS(=O)(=O)n1nc(NCc2cccc(OC)c2)nc1NCc1cccc(OC)c1	.	.	.	.	.	-4.2
S=C(NCCC(c1ccccc1)c1ccccc1)Nc1ccc(Cl)cc1	.	.	.	.	/	-2.98
COc1cc2c(cc1OC)CN(C(=O)CCCOc1ccc(Cl)cc1Cl)CC2	.	38.4	.	.	/	.
O=C(NC1CCCCC1)C1CCN(S(=O)(=O)N2CCOCC2)CC1	.	.	.	.	.	.
COc1ccc(N2CCN(C(=O)CCNS(=O)(=O)c3ccc(Br)s3)CC2)cc1	84	.	.	.	.	.
COc1ccc(C(=O)CSc2nnc(CNc3ccc(C)cc3C)n2Cc2ccco2)cc1	.	.	.	.	.	/
CCOC(=O)C1=C(O)/C(=C\c2ccc(CNC(=O)C(=O)Nc3ccccc3)o2)N=C1C	.	.	.	.	/	.
CC(=O)c1ccc(NC(=O)C2CCCN2S(=O)(=O)c2cccc3cccnc23)cc1 (configuration not stated)	.	31.3	.	/	.	.
CCOC(=O)c1nc2cc3n(c(C)c-2c1C)C(C)C(CC)=C3C (configuration not stated)	/	/	/	.	/	.
COCC(C)n1c(C)cc(C(=O)COC(=O)c2c(C)nn(-c3ccccc3)c2C)c1C (configuration not stated)	.	.	.	.	.	.
O=C(CN1CCc2ccccc2C1)Nc1ccc(Br)cc1	.	.	.	.	/	-4.1
C=CCN(Cc1cc(OC)ccc1OC)S(=O)(=O)N(C)C	.	.	.	.	.	.
COc1cccc2c(=O)c3c(cnn3C)n(C)c12	42.1	.	.	.	.	/
CCCCS(=O)(=O)NC1=NCN(Cc2ccco2)CN1	.	.	.	.	.	.
CCOC(=O)c1cc(C#N)c(Oc2cccc(C(F)(F)F)c2)nc1-c1ccccc1	.	.	.	.	/	-4.51
C=CCN1C(=O)CSc2ccc(C(=O)N3CCC(C)CC3)cc21	.	.	.	.	/	.
CCOC(=O)Cc1c(C)nc2c(-c3ccc(Cl)cc3)c[nH]n2c1=O	.	.	.	.	99	/
O=C(Nc1ccc(F)cc1F)c1cc2ncc(Br)cn2n1	.	.	.	/	.	.
CCCCNc1cc(C)nc(NCc2ccccc2)n1	.	.	59	.	77	.
SMILES	PostGolgi yeast	PostGolgi ctrl	E coli WT exp	Pyk2 oligo antag	tolC growth inh	Cav3 T inh
Cc1ccc(OCCn2c(C3CC(=O)N(Cc4ccccc4)C3)nc3ccccc32)cc1 (configuration not stated)	.	.	.	/	/	-7.3
C=C(C)C1CC=C(CN2CCC(C(=O)OCC)CC2)CC1 (configuration not stated)	78	.	.	.	.	.
c1ccc(CN2CCN(c3ncnc4nc[nH]c34)CC2)cc1	.	.	.	/	.	/
COc1ccc(N2CCN(c3cc(=O)n(Cc4ccc(F)cc4)c(=O)[nH]3)CC2)cc1	.	.	.	/	.	-4.93
COc1ccc2nc3oc(C(=O)N4CCN(c5cccc(Cl)c5)CC4)cc3cc2c1	.	35	.	.	.	.
O=C(Nc1cccc(F)c1)NC1CCCCC1	.	.	.	.	.	.
